Data as given in ChEMBL document CHEMBL4049456, “Identification of 4-(Aminomethyl)-6-(trifluoromethyl)-2-(phenoxy)pyridine Derivatives as Potent, Selective, and Orally Efficacious Inhibitors of the Copper-Dependent Amine Oxidase, Lysyl Oxidase-Like 2 (LOXL2)” (J Med Chem, 2017).

What was measured:
[1] = biological target: T1, Lysyl oxidase homolog 2 (Homo sapiens) (UniProt Q9Y4K0); assay: Irreversible inhibition of human LOXL2 assessed as reduction of H2O2 production from oxidative deamination of DAP at 1000 times IC50 preincubated for 2 hrs followed by compound washout and subsequent incubation for 2 hrs prior to substrate addition measured every 2 mins for 40 mins by amplex red reagent-based fluorescence assay relative to control
T1 sequence (whole entry): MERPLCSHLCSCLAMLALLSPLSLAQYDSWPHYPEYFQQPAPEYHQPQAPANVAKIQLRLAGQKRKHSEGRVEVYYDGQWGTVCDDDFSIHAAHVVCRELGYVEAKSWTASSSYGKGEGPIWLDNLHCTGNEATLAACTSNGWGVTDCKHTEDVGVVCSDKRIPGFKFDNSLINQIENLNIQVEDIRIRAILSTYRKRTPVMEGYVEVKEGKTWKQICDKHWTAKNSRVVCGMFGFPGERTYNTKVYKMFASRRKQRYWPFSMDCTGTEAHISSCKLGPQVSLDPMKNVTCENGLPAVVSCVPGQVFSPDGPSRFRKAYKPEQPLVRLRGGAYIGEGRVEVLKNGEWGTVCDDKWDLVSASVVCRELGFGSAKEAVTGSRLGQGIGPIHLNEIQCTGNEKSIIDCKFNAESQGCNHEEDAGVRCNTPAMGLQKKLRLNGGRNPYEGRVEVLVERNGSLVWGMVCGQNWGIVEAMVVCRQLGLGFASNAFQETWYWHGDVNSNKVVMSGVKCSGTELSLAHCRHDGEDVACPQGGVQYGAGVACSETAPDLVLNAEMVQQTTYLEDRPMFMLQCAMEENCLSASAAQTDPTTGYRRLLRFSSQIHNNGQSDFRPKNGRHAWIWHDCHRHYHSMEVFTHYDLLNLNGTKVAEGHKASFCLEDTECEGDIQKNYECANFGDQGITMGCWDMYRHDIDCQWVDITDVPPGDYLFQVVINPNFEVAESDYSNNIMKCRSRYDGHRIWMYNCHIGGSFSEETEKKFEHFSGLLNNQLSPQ
Summary of the method: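 Wells were washed repeatedly with PBS and equilibrated for 2 h. Recovered activity was then compared with nonwashed controls.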

Mus musculus = assay: Toxicity in C57BL/6 mouse assessed as mortality at 3 to 60 mg/kg, po qd administered 15 days starting 1 day prior to bleomycin instillation; format: organism-based; conditions: in vivo
Summary of the method: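 Male C57BL/6 mice, 6 to 7 weeks old. Lung fibrosis induced by a single oropharyngeal bleomycin dose (1.5 U/kg). Compound given orally once daily at 3, 10, 30 or 60 mg/kg for 15 days, starting 1 day before bleomycin. Mortality and body weight loss monitored; lungs taken at day 14 post-bleomycin.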

[2] = Cmax in C57BL/6 mouse lung at 30 mg/kg, po by LC-MS/MS analysis; format: ADME, organism-based; set-up: dose 30 mg/kg, route oral
Summary of the method: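 Normal C57BL/6 mice, n = 3 per time point, received a single oral 30 mg/kg dose formulated in 0.5% methylcellulose.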

[3] = Protein binding in human plasma; format: ADME, cell-free; conditions: read-out: PPB (converted)
MAO-B = biological target: T2, MAO-B (Homo sapiens, UniProt P27338); assay: Inhibition of recombinant human MAO-B assessed as reduction of H2O2 production from oxidative deamination of benzylamine at 10 uM preincubated for 2 hrs followed by substrate addition; conditions: probe benzylamine
T2 sequence (P27338 whole entry): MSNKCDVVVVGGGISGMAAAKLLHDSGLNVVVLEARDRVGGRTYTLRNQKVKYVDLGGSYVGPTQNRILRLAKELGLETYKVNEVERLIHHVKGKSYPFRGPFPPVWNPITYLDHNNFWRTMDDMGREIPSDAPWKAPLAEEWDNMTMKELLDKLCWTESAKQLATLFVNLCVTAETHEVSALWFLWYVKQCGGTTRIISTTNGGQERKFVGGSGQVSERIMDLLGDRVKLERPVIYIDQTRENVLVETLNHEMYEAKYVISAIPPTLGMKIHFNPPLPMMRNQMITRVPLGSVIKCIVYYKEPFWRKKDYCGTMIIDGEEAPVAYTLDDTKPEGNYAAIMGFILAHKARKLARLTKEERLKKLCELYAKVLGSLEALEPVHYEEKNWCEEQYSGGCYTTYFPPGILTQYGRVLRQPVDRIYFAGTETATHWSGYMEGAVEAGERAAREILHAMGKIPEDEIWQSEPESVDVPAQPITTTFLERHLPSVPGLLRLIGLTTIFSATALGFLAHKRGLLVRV
Summary of the method: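 Purified recombinant human MAO-A (tyramine substrate) or MAO-B (benzylamine substrate) was preincubated with compound for 2 h. Percent inhibition was calculated against vehicle and enzyme-free controls.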

[4] = biological target: T3, Diamine oxidase [copper-containing] (Homo sapiens) (UniProt P19801); assay: Inhibition of recombinant human DAO assessed as reduction of H2O2 production from oxidative deamination of DAP at 10 uM preincubated for 2 hrs followed by substrate addition measured every 2 mins for 1 hr by amplex red reagent-based fluorescence assay
T3 sequence (whole entry): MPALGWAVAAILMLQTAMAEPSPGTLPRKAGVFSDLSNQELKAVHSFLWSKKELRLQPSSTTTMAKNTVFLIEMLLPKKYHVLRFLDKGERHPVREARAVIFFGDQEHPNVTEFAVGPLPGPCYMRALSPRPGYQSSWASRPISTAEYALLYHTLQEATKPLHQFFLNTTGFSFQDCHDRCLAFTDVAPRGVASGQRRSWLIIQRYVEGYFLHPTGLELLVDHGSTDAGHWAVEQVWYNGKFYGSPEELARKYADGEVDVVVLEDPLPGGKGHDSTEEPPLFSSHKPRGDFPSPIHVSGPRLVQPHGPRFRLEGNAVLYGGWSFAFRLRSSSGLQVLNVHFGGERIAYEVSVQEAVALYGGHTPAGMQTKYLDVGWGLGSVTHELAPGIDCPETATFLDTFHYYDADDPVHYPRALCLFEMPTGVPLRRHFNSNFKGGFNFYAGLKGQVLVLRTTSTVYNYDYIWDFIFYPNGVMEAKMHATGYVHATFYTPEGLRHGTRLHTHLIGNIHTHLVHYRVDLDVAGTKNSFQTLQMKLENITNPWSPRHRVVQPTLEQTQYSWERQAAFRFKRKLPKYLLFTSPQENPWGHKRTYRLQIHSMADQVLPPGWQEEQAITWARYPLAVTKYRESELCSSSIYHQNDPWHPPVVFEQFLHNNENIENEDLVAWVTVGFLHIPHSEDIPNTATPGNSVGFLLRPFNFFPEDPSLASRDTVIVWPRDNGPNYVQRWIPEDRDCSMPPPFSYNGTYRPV
Summary of the method: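 Purified recombinant human DAO was preincubated with compound for 2 h and DAP used as substrate. Percent inhibition was calculated against vehicle and enzyme-free controls.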

[5] = biological target: T1, Lysyl oxidase homolog 2 (Homo sapiens); assay: (§1) Inhibition of recombinant human LOXL2 expressed in human whole blood assessed as reduction of H2O2 production from oxidative deamination of DAP preincubated for 2 hrs followed by substrate addition measured every 2 mins for 1 hr by amplex red reagent-based fluorescence assay
Lysyl oxidase homolog 2 = biological target: T4, Lysyl oxidase homolog 2 (Homo sapiens, UniProt Q9Y4K0); assay: as §1
T4 sequence (Q9Y4K0 whole entry): T1 sequence (whole entry)

SMILES: Cl.NCc1cc(Oc2cccc(C(=O)N3C[C@@H](O)[C@H](F)C3)c2)nc(C(F)(F)F)c1 (racemic)
- inhibition [1]: 77%
- Activity (Mus musculus): Non-Toxic
- Cmax [2]: 21 µM
- fraction unbound [3]: 0.32
- inhibition at 2 h, 10 µM (MAO-B): < 10%
- inhibition [4]: < 10%
- IC90 [5]: 5.4 µM
- IC50 (Lysyl oxidase homolog 2): 0.87 µM
